Published values gathered from unrelated publications.
Lines come from different studies, so protocols differ.
Target: MAP/microtubule affinity-regulating kinase 3 (MARK3, Homo sapiens, UniProt P27448)

Structure (SMILES)	assay	setting	remaining binding [%]
O=C(NCCCN1CCOCC1)c1ccc(Nc2nccc(-c3cc4ccccc4s3)n2)cc1	binding, competition with immobilised ligand	1 µM	100
C[C@H](c1ccc(F)cc1)N(Cc1cccc(C(=O)O)c1)C(=O)c1cnc2ccccc2c1	cell-free assay, competition with immobilised ligand	1 µM	100
COc1cnc(Nc2cccc(S(N)(=O)=O)c2)nc1N1CCN(c2ccccc2)CC1	binding, competition with immobilised ligand	1 µM	100
N#Cc1ccccc1CSc1nnc2c(n1)[nH]c1ccccc12	binding, competition with immobilised ligand	10 µM	93
O=C(O)[C@H]1[C@H](Cn2nnc3ccccc3c2=O)CC[C@@H]1C(=O)c1ccc(OCCC2CCOCC2)cc1	cell-free assay, competition with immobilised ligand	1 µM	100
C[C@H]1CCN(c2nccc(-c3cnn4ncccc34)n2)C1	binding	1 µM	92
C[C@@H](c1ccc(-n2cnc3c(N)ncnc32)cc1)N1CCc2nn(C)c(Cc3ccccc3)c2C1=O	binding, competition with immobilised ligand	0.1 µM	93
C[C@H](c1cccc(C#N)c1)n1cc(Cl)cc(C(N)=O)c1=N	cell-free assay, competition with immobilised ligand	1 µM	100
COc1ccnn2ncc(-c3ccnc(N(C)C)n3)c12	binding	1 µM	44
COc1ncc2cc3ccccc3nc2c1C#N	cell-free assay, competition with immobilised ligand	5 µM	100
C[C@@H]1CN(c2ccc3ncc(-c4ccc5[nH]nc(C6CC6)c5c4)n3n2)C[C@H](C)O1	binding, competition with immobilised ligand	0.5 µM	100
CN(CCCC(F)(F)F)c1nccc(-c2cnn3ncccc23)n1	binding	1 µM	100
O=C(Nc1ccc(Oc2ccc(F)cc2)cc1)N1CCc2ncccc2[C@H]1c1ccc(F)cc1	cell-free assay, competition with immobilised ligand	1 µM	100
COc1cnc(Nc2cccc(S(N)(=O)=O)c2)nc1N1CCN(c2ccccc2)C(=O)C1	binding, competition with immobilised ligand	1 µM	92
N[C@@H]1CCN(c2nccc(-c3cnn4ncccc34)n2)C1	binding	1 µM	100
O=C(NCCCN1CCOCC1)c1ccc(Nc2ncc(Cl)c(-c3ccc(Cl)s3)n2)cc1	binding, competition with immobilised ligand	1 µM	100
Cc1cnn2ncc(-c3ccnc(N(C)C)n3)c2c1	binding	1 µM	82
FC(F)(F)Oc1cccc(-c2cnc3ccc(-c4ccncc4)nn23)c1	cell-free assay, competition with immobilised ligand	5 µM	97
COc1cc(-c2cn(C3CCc4ccccc4N(CC(F)(F)F)C3=O)nn2)ccc1-n1ccc(C)n1 (stereo not drawn)	cell-free assay, competition with immobilised ligand	1 µM	100
O=C(Nc1c[nH]nc1C(=O)NC1CCNCC1)c1cc(F)cc(F)c1	binding, competition with immobilised ligand	1 µM	100
CO[C@H]1CC[C@H](CNc2ccc(S(=O)(=O)NC(=O)c3ccc(N4CCN(CC5=C(c6ccc(Cl)cc6)CC(C)(C)CC5)CC4)cc3Oc3cnc4[nH]ccc4c3)cc2[N+](=O)[O-])CC1	cell-free assay, competition with immobilised ligand	1 µM	96
CN(c1nccc(-c2cnn3ncccc23)n1)C1CC1	binding	1 µM	100
C[C@@H]1CN(c2cc(-c3nn(C)c4ccc(OC5(C)CC5)cc34)ncn2)C[C@H](C)O1	cell-free assay, competition with immobilised ligand	1 µM	100
O=C(c1ccc(Nc2ncc(Cl)c(-c3ccc(Cl)s3)n2)cc1)N1CCC(N2CCCC2)CC1	binding, competition with immobilised ligand	1 µM	100
